Calls of active or inactive are those of the source. The rule behind the calls is not given here.
What was measured:
[1] = molecular target: T1, Induced myeloid leukemia cell differentiation protein Mcl-1 (Homo sapiens, UniProt Q07820); test: biochemical
[2] = molecular target: T1, Induced myeloid leukemia cell differentiation protein Mcl-1; test: Binding affinity to PEST and transmembrane regions lacking N-terminal His6/MBP-tagged human MCl1 (172 to 327 residues) expressed in Escherichia coli Rosetta2(2DE3) pLysS cells assesed as inhibition of protein interaction with carboxyfluorescein-labeled 26-mer Noxa peptide at 15 nM to 250 uM by fluorescence polarization assay in presence of CHAPS
Outline: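 Competition fluorescence polarization assay measuring displacement of a […] cognate (Noxa) peptide from Mcl-1. Polarization was read across a dose series of test compound. Buffer contained 0.1% CHAPS to rule out compound aggregation. Ki values were derived from the competition data.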

[3] = molecular target: T1, Induced myeloid leukemia cell differentiation protein Mcl-1; test: Reversible binding affinity to PEST and transmembrane regions lacking N-terminal His6/MBP-tagged human MCl1 (172 to 327 residues) expressed in Escherichia coli Rosetta2(2DE3) pLysS cells at 50 uM measured for 300 secs by bio-layer interferometry

T1 sequence (Q07820 whole entry, the tested form may be a part): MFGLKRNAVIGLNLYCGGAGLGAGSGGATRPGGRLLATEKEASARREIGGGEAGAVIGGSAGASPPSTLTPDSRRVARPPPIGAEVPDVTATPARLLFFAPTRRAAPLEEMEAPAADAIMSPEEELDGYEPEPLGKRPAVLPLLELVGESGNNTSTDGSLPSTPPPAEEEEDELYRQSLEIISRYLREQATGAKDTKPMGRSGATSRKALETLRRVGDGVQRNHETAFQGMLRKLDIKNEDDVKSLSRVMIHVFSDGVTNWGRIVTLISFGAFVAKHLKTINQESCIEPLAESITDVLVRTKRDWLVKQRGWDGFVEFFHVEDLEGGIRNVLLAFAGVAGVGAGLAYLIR

SMILES | Ki [1] [µM] | further results
COc1ccc(/C=C/C(=O)c2ccc(O)cc2)c(O)c1 | > 50 | –
COc1ccc(C(=O)/C=C/c2cc(F)c(O)c(Cl)c2)c(OC)c1OC | 3 | –
COc1cc2oc(-c3ccccc3N)cc(=O)c2c(OC)c1OC | > 50 | –
O=C(/C=C/c1cc(F)c(O)c(F)c1)c1ccc2c(c1)CCO2 | > 50 | –
COc1ccc(C(=O)/C=C/c2cc(Cl)c(O)c(OC)c2)cc1 | 10 | –
COc1cc2oc(-c3ccccc3[N+](=O)[O-])cc(=O)c2c(OC)c1OC | > 50 | –
COc1cc(O)c(C(=O)/C=C/c2ccccc2[N+](=O)[O-])c(OC)c1OC | > 50 | –
O=C(/C=C/c1ccncc1)c1ccc(O)cc1 | > 50 | –
COc1cc2oc(-c3ccc(N)cc3)cc(=O)c2c(OC)c1OC | > 50 | –
Cc1c(/C=N/N2C=Nc3c([nH]c4ccccc34)C2)c(=O)oc2c3c4c(cc12)CCCN4CCC3 | – | inhibition of Noxa peptide binding (active/inactive call) [2]: Active; Activity [3]: Active
COc1cc(/C=C/C(=O)c2ccc(OC)c(OC)c2OC)cc(Cl)c1O | 2 | –
COc1ccc(C(=O)/C=C/c2ccncc2)c(O)c1 | > 50 | –
COc1cc(O)c(C(=O)/C=C/c2ccc(O)c(OC)c2)c(OC)c1 | 21 | inhibition of Noxa peptide binding (active/inactive call) [2]: Active; Activity [3]: Active
c1cc2c(cc1[C@H]1OC[C@H]3[C@H]1CO[C@H]3c1ccc3c(c1)OCO3)OCO2 | 7 | inhibition of Noxa peptide binding (active/inactive call) [2]: Active; Activity [3]: Active
O=C(/C=C/c1ccc(O)c(F)c1)c1ccc2c(c1)CCO2 | > 50 | –
C[C@@]12CC[C@@H]3[C@H](CCC4=CC(=O)CC[C@H]43)[C@H]1CC[C@H]2OC1(O)C(=O)c2ccccc2C1=O | 12 | inhibition [2]: Active; Activity [3]: Active

SMILES | Ki [1] [µM] | further results
COc1ccc(C(=O)/C=C/c2cc(F)c(O)c(Cl)c2)cc1 | 7 | –
COc1cc(C(=O)/C=C/c2ccc3c(c2)OCO3)c(O)c(OC)c1OC | > 50 | –
COc1ccc(C(=O)/C=C/c2cccc(F)c2O)cc1 | 20 | –
O=C(/C=C/c1ccc(O)cc1)c1ccc2c(c1)CCO2 | > 50 | –
COc1ccc(C(=O)/C=C/c2ccc(O)c(F)c2)c(OC)c1OC | 28 | –
COc1cc2oc(-c3ccc(C(F)(F)F)cc3)cc(=O)c2c(OC)c1OC | > 50 | –
COc1ccc(/C=C/C(=O)c2cc(OC)c(OC)c(OC)c2O)cc1 | > 50 | –
COc1cc(C(=O)/C=C/c2ccc([N+](=O)[O-])cc2)c(O)c(OC)c1OC | > 50 | –
COc1ccc(C(=O)/C=C/c2ccc(O)cc2)cc1 | > 50 | –
COc1ccc(/C=C/C(=O)c2ccc(O)cc2)cc1 | > 50 | –
COc1cc(C(=O)/C=C/c2ccc(O)cc2)c(O)c(OC)c1OC | 40 | –
COc1cc(C(=O)/C=C/c2ccc(C(F)(F)F)cc2)c(O)c(OC)c1OC | > 50 | –
COc1cc(O)c(C(=O)/C=C/c2ccc([N+](=O)[O-])cc2)c(OC)c1OC | > 50 | –
O=C(/C=C/c1cc(F)c(O)c(Cl)c1)c1ccncc1 | > 50 | –
COc1cc(O)c(C(=O)/C=C/c2ccc(C(F)(F)F)cc2)c(OC)c1OC | > 50 | –

From ChEMBL document CHEMBL3813679, “DARC: Mapping Surface Topography by Ray-Casting for Effective Virtual Screening at Protein Interaction Sites” (J Med Chem, 2016)
